Sampled rows, rich in hits. Any-hit rate of the full collection: about 0.77%.
hIAP inh = human IAP inhibitors, primary screen, biochemical, luminescence, uHTS; inhibition, % at 10 µM; hit rate 0.12% among 330,000; AID 2544, 2010; purified IAP, CDP-Star luminescence, 30 min;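 active = inhibition reaching a set limit with compound at 10 µM in the primary screen, cut at about 35% in these data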;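 note: plate controls were DMSO wells with enzyme for no effect and no-enzyme buffer wells for full effect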
Target sequence (P09923 whole entry, looked up): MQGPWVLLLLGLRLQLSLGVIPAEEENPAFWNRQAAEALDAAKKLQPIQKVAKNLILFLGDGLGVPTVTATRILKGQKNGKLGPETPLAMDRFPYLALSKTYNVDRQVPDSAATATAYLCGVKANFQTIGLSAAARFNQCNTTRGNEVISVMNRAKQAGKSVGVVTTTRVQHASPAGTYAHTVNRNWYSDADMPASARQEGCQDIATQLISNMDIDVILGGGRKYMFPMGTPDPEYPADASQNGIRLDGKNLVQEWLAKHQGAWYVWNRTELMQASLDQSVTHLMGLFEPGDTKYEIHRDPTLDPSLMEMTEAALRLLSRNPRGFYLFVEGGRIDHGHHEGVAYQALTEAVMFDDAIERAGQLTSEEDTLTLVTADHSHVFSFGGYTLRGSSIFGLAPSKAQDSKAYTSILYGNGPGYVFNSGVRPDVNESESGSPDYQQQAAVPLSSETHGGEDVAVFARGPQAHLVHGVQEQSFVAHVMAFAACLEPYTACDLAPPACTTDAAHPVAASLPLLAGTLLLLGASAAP
bIAP activator = bovine intestinal alkaline phosphatase activators, primary screen, biochemical, bovine IAP, CDP-star luminescence | alkaline phosphatase, intestinal [Bos taurus] | purified bovine IAP, 30 min; stronger effect = higher value; fold of DMSO-control signal, blank-subtracted | activation factor at 20 µM | hit rate 0.17% among 200,000 | AID 1016, 2008;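 active = activation factor of 2 or more at 20 µM, a signal rise over negative controls twice the positive control's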
mIAP act = activators of mouse IAP, primary screen, biochemical, luminescence, uHTS; hit rate 0.24% among 330,000; muIAP, CDP-Star luminescence, 30 min; stronger effect = higher value; 1 = vehicle-only enzyme signal, 0 = enzyme-free wells; intestinal alkaline phosphatase [Mus musculus]; activation factor at 10 µM;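 active = activation factor of at least 2 at 20 µM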
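System: Mouse IAP enzyme | Also added: CDP-Star substrate | Dosing: Compounds dispensed in DMSO | Schedule: 30 min enzyme-substrate-compound incubation at room temperature | Technique: Chemiluminescence readout | Control set: DMSO-only wells and no-enzyme negative control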
bIAP inh = bovine intestinal alkaline phosphatase inhibitors, primary screen, selectivity assay for TNAP inhibitor project, biochemical, bovine IAP, CDP-star luminescence; AID 1019, 2008; purified bovine IAP, 30 min; alkaline phosphatase, intestinal [Bos taurus]; 190,000 tested, under 10 active; inhibition, % at 20 µM;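 active = over 50% inhibition of intestinal alkaline phosphatase at 20 µM in the single-dose screen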
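test system = bovine IAP enzyme | medium = DEA buffer 100 mM, pH 9.8, with MgCl2 1.0 mM, ZnCl2 0.02 mM | detection = luminescence | dosing = single compound dose of 20 µM, 2% DMSO final | incubation = 30 min reaction at room temperature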
hIAP act = human IAP activators, primary screen, biochemical, luminescence, uHTS | Intestinal-type alkaline phosphatase (Homo sapiens), P09923 | activation factor at 10 µM | AID 2524, 2010 | purified human IAP, CDP-Star luminescence, 30 min; stronger effect = higher value; 1 = vehicle-only enzyme, 0 = enzyme-free background | hit rate 0.16% among 330,000;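 active = activation factor of the enzyme at least 2-fold when tested at 20 µM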
mIAP inh = inhibitors of mouse IAP, primary screen, biochemical, luminescence, uHTS; AID 2806, 2010; purified mouse IAP, CDP-Star luminescence, 30 min; hit rate 0.2% among 330,000; inhibition, % at 10 µM; intestinal alkaline phosphatase [Mus musculus];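 active = inhibition of at least 40% at 10 µM in the primary screen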;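 note: plate controls were DMSO with enzyme for no effect and no enzyme wells for full effect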
hIAP act confirm = human IAP activators, confirmation, biochemical, luminescence, single concentration, uHTS hits | purified IAP, CDP-Star luminescence, 30 min; stronger effect = lower value | activation (%Activity, negative = activation), % at 8.3 µM | hit rate 10% among 880 | shares compounds with hIAP act;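 active = at least twofold enzyme activation in any of six single-dose repeats, which the averaged readout prints as negative percent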
mIAP inh confirm = inhibitors of mouse IAP, confirmation, biochemical, luminescence, single concentration. shares compounds with mIAP inh. purified mouse IAP, CDP-Star luminescence, 30 min. inhibition, % at 10 µM. hit rate 4.7% among 11,000. AID 434971, 2010;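 active = inhibition of at least 40% at 10 µM in either of the two replicates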;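 note: plate controls were DMSO wells with enzyme for no effect and buffer wells lacking enzyme for full effect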
Numbers without * were called inactive.

For COc1cc(NC(=O)NCC2CCN(Cc3ccccc3Cl)CC2)cc(OC)c1OC the results were hIAP inh -158, mIAP act 4*, hIAP act 2.6*, mIAP inh -301, hIAP act confirm -142* and mIAP inh confirm -148.
For CCN(c1ccccc1)S(=O)(=O)c1c(C)noc1C the results were hIAP inh 3, mIAP act 1, hIAP act 0.97 and mIAP inh -5.
COC(=O)c1ccc(CN2C(=O)NC(Cc3c[nH]c4ccccc34)C2=O)cc1 (stereo unspecified) was read as hIAP inh -1, mIAP act 0.98, hIAP act 1 and mIAP inh 2.
Cc1ccc(NC(=O)C2CC(=O)n3c(nc4ccccc43)N2)cc1C (stereo unspecified) was read as hIAP inh -115, mIAP act 3.5*, hIAP act 2.1*, mIAP inh -251, hIAP act confirm -2 and mIAP inh confirm -120.
Screening Cc1ccc(C(C(=O)NCCc2ccccc2)N(C(=O)c2csnn2)C2CC2)cc1 (stereo unspecified) returned hIAP inh -21, mIAP act 1.1, hIAP act 1.2 and mIAP inh -5.
Screening COc1ccc(-n2cc(CNCc3cccnc3)c(-c3cccc(F)c3)n2)cc1 returned hIAP inh 6, bIAP activator 1.1, mIAP act 0.98, bIAP inh -7, hIAP act 0.94 and mIAP inh 2.
Screening O=c1c(O)c(-c2ccc(O)c(O)c2)oc2cc(O)cc(O)c12 returned hIAP inh -9, mIAP act 0.17, hIAP act 1.1, mIAP inh 83* and mIAP inh confirm 91*.
For CCC(=O)NCCc1nc2cc(NC(=O)c3ccco3)ccc2n1C the results were hIAP inh 1, mIAP act 0.95, hIAP act 0.99 and mIAP inh 5.
`CCn1nc(C)c(CN2CCC(C(=O)Nc3cccc(-c4cccc(F)c4)c3)CC2)c1C` gave hIAP inh inactive, mIAP act 4.9*, hIAP act 6.1*, mIAP inh -387, hIAP act confirm 51 and mIAP inh confirm -208.
`Cc1cc(O)ccc1NS(=O)(=O)c1ccc2c3c(cccc13)C(=O)N2` gave hIAP inh 4, mIAP act 0.92, hIAP act 0.96 and mIAP inh 8.
Screening O=C(NN1C(=O)CSC1=S)C(=O)NN1C(=O)CSC1=S returned hIAP inh -145, bIAP activator 1.5, mIAP act 0.11, bIAP inh -46, hIAP act 2.5*, mIAP inh 89*, hIAP act confirm 74 and mIAP inh confirm 92*.
O=C(NN1C(=O)/C(=C/c2ccc(O)c(O)c2)SC1=S)c1ccccc1 was read as hIAP inh 69*, mIAP act 0.56, hIAP act 0.31, mIAP inh 44*, hIAP act confirm 2 and mIAP inh confirm 78*.
Screening COc1ccc(OCCNC(=O)Nc2cc(F)c(F)cc2Cl)cc1 returned hIAP inh -11, bIAP activator 1.1, mIAP act 1.9, bIAP inh -5, hIAP act 1.1 and mIAP inh -86.

Screens deposited in PubChem BioAssay by Sanford-Burnham Center for Chemical Genomics.
